From PubChem BioAssay
Only some compounds are listed: those with a hit (about 3% of all), similar ones and a draw of the others.
MC4R antagonist = antagonists of human melanocortin 4 receptor (MC4R); P32245; MC4R-expressing cells, MTII-stimulated cAMP, LANCE TR-FRET; inhibition, % at 6.5 µM; 0.48% of 360,000 active;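 active = inhibition above its plate's cutoff, the mean of tested wells on that plate plus 3 SD, cut at about 29% in these data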;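 also: 0% = Melanotan II alone and 100% = Melanotan II plus saturating MCL0020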
Target sequence (P32245 whole entry, looked up): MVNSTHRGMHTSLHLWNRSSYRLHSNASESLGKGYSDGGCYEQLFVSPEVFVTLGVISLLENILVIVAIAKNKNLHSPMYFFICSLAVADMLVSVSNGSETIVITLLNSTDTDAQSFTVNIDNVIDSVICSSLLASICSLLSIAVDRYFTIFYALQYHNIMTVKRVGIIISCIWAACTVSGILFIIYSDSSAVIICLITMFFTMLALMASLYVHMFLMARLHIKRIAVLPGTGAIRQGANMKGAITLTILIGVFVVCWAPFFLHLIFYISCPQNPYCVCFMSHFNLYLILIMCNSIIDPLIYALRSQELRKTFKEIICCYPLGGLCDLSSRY
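Assay system: U2OS-MC4R stable cell line; Also added: Melanotan II; Technique: Eu-cAMP/anti-cAMP TR-FRET, emission 671 nm; Times: 30-min compound, 1-h challenge, 1-h detection, room temperature.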
B2AR ag = agonists of human beta-2 adrenergic receptor inducing internalization; Am2.2-beta2AR cells, FAP receptor internalization, flow cytometry; response, % (no concentration beside the values); AID 504454; 0.43% of 340,000 active;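 active = response above a set limit, near 3 SD of response in nonfluorescent compounds, cut at about 42% in these data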
ABHD5 PLIN5 PPI = inhibitors of human ABHD5-perilipin-5 interaction; Q00G26+Q8WTS1; Split G. princeps luciferase complementation, luminescence, 4 h; inhibition, % at 4 µM; 0.78% of 360,000 active; AID 602281;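 active = inhibition above the mean inhibition across every tested compound plus 3 SD, cut at about 22% in these data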;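 also: 0% = DMSO only wells and the 100% control is not disclosed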
MC4R barr agon = activates human MC4R beta-arrestin recruitment; U2OS MC4R beta-arrestin complementation, luminescence; percent of melanotan II response, DMSO zero; activation, % at 8.9 µM; P32245; 0.98% of 360,000 active;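 active = activation above a per-plate cutoff, the mean activation of sample wells on that plate plus 3 SD, cut at about 8% in these data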
PfG6PD inh = PfG6PD (Plasmodium falciparum) enzyme inhibition. PfGluPho enzyme, NADPH resazurin-diaphorase fluorescence. inhibition, % at 20 µM. 0.78% of 350,000 active. AID 504690;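 active = inhibition reaching at least a set limit at 20 µM in the primary screen, cut at about 59% in these data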;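 also: 0% = DMSO wells with substrate and 100% = DMSO wells lacking glucose-6-phosphate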
MC4R barr ag = human MC4R beta-arrestin agonism confirmation | shares compounds with MC4R barr agon | U2OS MC4R beta-arrestin recruitment, luminescence; scaled DMSO 0%, Melanotan II 100% | activation, % at 8.9 µM | AID 602192 | 31% of 2,400 active;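 active = mean activation across replicates above the hit cutoff set in the earlier primary screen, cut at about 8% in these data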
MOR DOR agonist = OPRM1-OPRD1 heterodimer agonism counter-screen | U2OS PathHunter beta-arrestin, beta-gal luminescence; percent of deltorphin B response, DMSO zero | shares compounds with MC4R barr agon | AID 602194 | activation, % at 9.2 µM | 5.8% of 2,400 active;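 active = mean activation across replicates exceeds the hit threshold derived in the earlier primary screen, cut at about 18% in these data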;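 also: 100% = deltorphin B at 0.9 µM final and 0% = DMSO alone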
Numbers without * were called inactive; · = not tested or not shown.

SMILES	MC4R antagonist	B2AR ag	ABHD5 PLIN5 PPI	MC4R barr agon	PfG6PD inh	MC4R barr ag	MOR DOR agonist
COc1ccccc1COCC(O)CNCCc1ccc(C(F)(F)F)cc1 (configuration not stated)	16	-6	0	11*	-4	8	9
COc1ccc(/C=C/C(=O)Nc2sc(Cc3ccccc3)c(C)c2C(N)=O)cc1	-6	16	13	25*	0	16*	8
CCCOc1ccc(C(=O)Nc2nc(C)c(Cc3ccc4c(c3)OCO4)s2)cc1	3	2	7	47*	-7	13*	4
O=C(Nc1ccc(Br)cc1)C(c1ccccc1)c1ccccc1	4	-3	-8	11*	3	4	7
CC(=O)Nc1ccc(-c2csc(NC(=O)Cc3cccc(F)c3)n2)cc1	3	4	-2	1	5	·	·
O=C(CCc1nc2ccccc2c(=O)[nH]1)OCc1ccc(-c2ccccc2)cc1	-6	14	-6	18*	5	3	6
Cc1ccc(C(=O)N2CCSC2=S)cc1	12	1	0	-2	0	·	·
Cc1cccc(NC(=O)[C@H](Cc2ccccc2)NC(=O)OCc2ccccc2)c1	7	-4	-5	3	-10	·	·
N#Cc1c(N)n[nH]c1-c1cc2c([nH]1)CCCC2	-1	9	-1	-2	1	·	·
COc1ccccc1C(=O)NNC(=O)CCCN1C(=O)/C(=C/c2cccs2)SC1=S	0	2	-4	23*	3	7	4
CCCCN(C(=O)C1CCCC1)c1c(N)n(CC(C)C)c(=O)[nH]c1=O	1	1	6	-1	-3	·	·
CC(C)=C[C@H]1C[C@H](C)[C@H]2CC[C@H](C)c3c(O)c(O[C@H]4OC[C@H](O)[C@@H](O)[C@@H]4O)c(C)c1c32	-5	·	-21	12*	·	4	2
O=[N+]([O-])c1cc(S(=O)(=O)N2CCCC2)ccc1N/N=C/c1cccs1	-7	-4	0	20*	2	2	4
C/C(=N\NC(=O)CSCc1ccc(Cl)cc1)c1ccc(NC(=O)c2ccccc2)cc1	7	-7	-2	2	-14	·	·
CCOc1cc(/C=C2\CCn3c2nc2cc(Cl)ccc2c3=O)ccc1O	11	-2	-3	12*	1	9.2*	2
Cc1ccc(F)c(CNC(=O)C2CCC(=O)N(CCCN3CCCC3=O)C2)c1F (configuration not stated)	5	-1	-3	-1	8	·	·
CCOC(=O)CN/C=C(\C#N)c1ccccc1	4	3	0	-2	26	·	·
Cc1cccc(NC(=O)c2sc3nc(C)nc(N4CCOCC4)c3c2C)c1	5	·	-9	-1	7	·	·
COc1cc(/C=C2\SC(c3ccc(C)cc3)=NC2=O)cc(OC)c1OC	12	4	-14	-2	24	·	·
CC(C)OC(=O)CSc1nc(Cc2ccccc2)nc2ccccc12	15	-1	-2	-3	-20	·	·
O=c1[nH]c(SCCOc2cccc3ccccc23)nc2ccccc12	26	-1	-4	10*	1	0	4
Cc1cccc(C(=O)N[C@H](C(=O)NCCc2ccc(Cl)cc2)C(C)C)c1	8	-7	-3	0	-6	·	·
CC(C)N1CCCC(C)(C(=O)Nc2nc3ccccc3[nH]2)C1 (configuration not stated)	-4	·	6	0	·	·	·
COc1ccc2ccc(O)c(CN(C)CC(=O)Nc3ccccc3C(F)(F)F)c2c1	14	9	22*	13*	21	7	10
O=C(/C=C/c1cc2ccccc2o1)c1ccccc1O	20	12	15	15*	-9	2	3
SMILES	MC4R antagonist	B2AR ag	ABHD5 PLIN5 PPI	MC4R barr agon	PfG6PD inh	MC4R barr ag	MOR DOR agonist
C/C(=N\Nc1ncc(Br)cn1)c1cccc([N+](=O)[O-])c1	3	-12	0	-1	21	·	·
Cc1nn(C(=O)c2ccco2)c(C)c1Sc1ccc(Cl)cc1	7	-10	-2	1	-4	·	·
CCCC(=O)Nc1ccc(-c2csc(N/N=C\c3ccncc3)n2)cc1	11	27	7	19*	46	3	8
C=CC(C)n1c(Br)nc2c1c(=O)[nH]c(=O)n2C (configuration not stated)	1	6	5	1	3	·	·
O=C(CN1CCCC1)Nc1c(C(=O)C2CC2)oc2ccccc12	10	-6	-1	-1	3	·	·
COc1ccc(C2c3ccc(O)cc3Oc3ncn4nc(-c5ccccn5)nc4c32)cc1OC (configuration not stated)	20	-6	5	0	4	·	·
CCN(CC)CCN1C(=O)C2C(C(=O)Nc3ccc(C(C)C)cc3)C3C=CC2(O3)C1C(=O)NC1CCCCC1 (configuration not stated)	4	0	2	0	-9	·	·
Cc1nnc(SC(C)C(=O)NC2CCCCC2)[nH]c1=O (configuration not stated)	3	5	10	-2	-2	·	·
O=C(NCC(c1ccco1)N1CCc2ccccc21)C(=O)Nc1ccccc1 (configuration not stated)	6	2	-7	11*	3	1	4
Cc1c(C)n(C)c2ccc(C(=O)NCCc3ccco3)cc12	0	-1	12	-1	44	·	·
CCCCN(C)C1CCN(C(=S)Nc2cccc(SC)c2)CC1	2	-11	3	-2	12	·	·
COc1cc2nc(Nc3ccc(C)c(Cl)c3)nc(N)c2cc1OC	0	10	6	11*	34	18*	13
COC(=O)COc1ccc2oc(=O)cc(-c3cc4ccccc4o3)c2c1	-11	11	-2	16*	-10	5	3
O=C(Nc1ccc(C(=O)OC[C@@H]2CCCN3CCCC[C@H]23)cc1)c1cccc(Br)c1	6	17	13	12*	1	8	8
CC(=O)Nc1ccc(S(=O)(=O)Nc2cc(C)c(-n3nc4ccccc4n3)cc2O)cc1	-11	9	3	11*	-16	0	3
COc1ccc(-c2cc(C(=O)Nc3c(C)nn(Cc4ccccc4Cl)c3C)no2)cc1	-4	2	1	13*	-20	11*	4
C/C(Cn1cnc([N+](=O)[O-])n1)=N\NC(=O)c1ccc(O)cc1O	6	-2	6	0	-8	·	·
COc1ccc(C(=O)CSc2nnc(CNc3ccc(C)cc3C)o2)cc1	9	1	3	11*	3	11*	12
CCC(Sc1nc(C)cc(C)n1)C(=O)Nc1nccs1 (configuration not stated)	3	1	0	-4	12	·	·
